In ChEMBL document CHEMBL4339200, “Structure-based Discovery of Phenyl (3-Phenylpyrrolidin-3-yl)sulfones as Selective, Orally Active RORγt Inverse Agonists” (ACS Med Chem Lett, 2019):

Experiments:
[1] = molecular target: T1, Oxysterols receptor LXR-beta (Homo sapiens, UniProt P55055); test: Agonist activity at LXRbeta (unknown origin) expressed in African green monkey CV1 cells; assay type: cell-based
T1 sequence (P55055 whole entry): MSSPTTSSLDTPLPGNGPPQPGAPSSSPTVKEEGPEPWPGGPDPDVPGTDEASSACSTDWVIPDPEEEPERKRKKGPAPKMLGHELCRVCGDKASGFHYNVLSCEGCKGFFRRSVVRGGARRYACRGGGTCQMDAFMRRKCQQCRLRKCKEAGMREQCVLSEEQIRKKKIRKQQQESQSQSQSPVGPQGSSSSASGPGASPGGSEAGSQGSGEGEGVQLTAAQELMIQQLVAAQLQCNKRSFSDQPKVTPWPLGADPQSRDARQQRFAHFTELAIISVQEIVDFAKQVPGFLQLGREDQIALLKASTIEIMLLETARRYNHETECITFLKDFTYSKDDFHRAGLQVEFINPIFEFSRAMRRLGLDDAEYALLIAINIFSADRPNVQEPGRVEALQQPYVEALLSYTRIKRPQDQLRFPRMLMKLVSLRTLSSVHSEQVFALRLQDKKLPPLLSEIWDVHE

[2] = molecular target: T2, Cytochrome P450 2C8 (Homo sapiens, UniProt P10632); test: Inhibition of CYP2C8 (unknown origin); assay type: ADME
T2 sequence (P10632 whole entry): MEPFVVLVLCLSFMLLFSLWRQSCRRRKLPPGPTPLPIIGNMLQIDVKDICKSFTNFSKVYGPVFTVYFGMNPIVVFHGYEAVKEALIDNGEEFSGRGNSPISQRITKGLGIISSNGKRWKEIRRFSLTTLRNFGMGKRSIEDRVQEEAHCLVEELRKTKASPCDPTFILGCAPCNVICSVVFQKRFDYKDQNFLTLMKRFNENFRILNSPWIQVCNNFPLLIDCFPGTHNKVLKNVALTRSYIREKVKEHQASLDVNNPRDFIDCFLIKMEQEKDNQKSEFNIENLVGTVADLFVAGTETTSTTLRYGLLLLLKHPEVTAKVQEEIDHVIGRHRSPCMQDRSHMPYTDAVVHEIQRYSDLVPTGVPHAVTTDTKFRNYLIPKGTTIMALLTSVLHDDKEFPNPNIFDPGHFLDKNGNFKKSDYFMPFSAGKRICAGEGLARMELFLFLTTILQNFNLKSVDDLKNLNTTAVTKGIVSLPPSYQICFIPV

[3] = AUC in Balb/c mouse at 2 mg/kg, iv; assay type: ADME, organism-based; conditions: in vivo
Summary of the method: (§1)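 Balb/c mice given a single intravenous dose of 2 mg/kg or an oral dose of 10 mg/kg. Plasma exposure was followed to derive Cmax, Tmax, AUC, t1/2, clearance, Vss and oral bioavailability (F).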

[4] = Clearance in Balb/c mouse at 2 mg/kg, iv; assay type: ADME, organism-based; conditions: in vivo; summary of the method: as §1
[5] = Volume of distribution at steady state in Balb/c mouse at 2 mg/kg, iv; assay type: ADME, organism-based; conditions: in vivo, read-out: Vdss; summary of the method: as §1
[6] = tested on: Mus musculus; test: Inhibition of IL2/IL23-induced IL17F production in C57BL/6 mouse at 5 mg/kg, po bid treated 30 mins prior to 24 hrs IL2 challenge followed by IL2/IL23 addition at 0,7 and 23 hrs measured after 7 hrs post last IL2/IL23 challenge relative to control; assay type: functional; conditions: C57BL/6, po
Summary of the method: (§2)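 Naive mice were challenged three times with IL-2 plus IL-23 (first at 0 and 7 h) and dosed orally bid at 5, 15 or 50 mg/kg. Serum cytokines were measured 7 h after the final IL-2/IL-23 administration. An anti-IL-23 antibody served as positive control.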

[7] = tested on: Mus musculus; test: Inhibition of IL2/IL23-induced IL22 production in po bid dosed C57BL/6 mouse treated 30 mins prior to 24 hrs IL2 challenge followed by IL2/IL23 addition at 0,7 and 23 hrs measured after 7 hrs post last IL2/IL23 challenge; assay type: functional, organism-based; summary of the method: as §2

EC50 [1]: > 7500 nM
IC50 [2]: 680 nM
AUC [3]: 7.4 µM·h
clearance [4]: 7.2 mL/min/kg
Vd [5]: 3.4 L/kg
Compound: O=C(O)[C@H]1CC[C@H](C(=O)N2CC[C@](c3ccc(C(F)(C(F)(F)F)C(F)(F)F)cc3)(S(=O)(=O)c3ccc(F)cc3)C2)CC1
inhibition in vivo at 5 mg/kg [6]: 47%
inhibition [7]: Dose-dependent effect
